The values below come from the RNAGym collection of RNA variant scans (doi:10.1002/anie.201605470).

Sequences and labels used below:
B1: Osa-1-4 twister ribozyme (parent)
chain: CCGCCUAACACUGCCAAUGCCGGUCCCAAGCCCGGAUAAAAGUGGAGGGGGCGG

In the data set the parent is B1. The data set is described as follows: self-cleavage, relative activity (ratio to wild type); higher = more cleavage; co-transcriptional. The method in brief:
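The 48 positions downstream of the cleavage site in a DNA template for a 54-nucleotide Oryza sativa twister ribozyme carried 97 % wild-type base and 1 % of each other base. After in vitro transcription (2 h, 37 °C) with co-transcriptional self-cleavage, the RNA was reverse-transcribed with a template-switching oligonucleotide, PCR-amplified and deep-sequenced. Relative activity is the fraction cleaved, judged by reads with or without upstream sequence and normalised to wild type.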
For CCGCCUAACACUGCCAAUGCCGGUCCCAUGCCCGGAAAAAAGUGGAGGGGGCGG [A29U U37A], the self-cleavage is 0.16. For CCGCCUAACACUGCCAAUGCCGGUCCCAUGCCCGGACAAAAGUGGAGGGGGCGG [A29U U37C], the self-cleavage amounted to 0.14. For CCGCCUAACACUGCCAAUGCCGGUCCCAUGCCCGGAGAAAAGUGGAGGGGGCGG [A29U U37G], the self-cleavage turned out to be 0.23. On to CCGCCUAACACUGCCAAUGCCGGUCCCAUCCCCGGAUAAAAGUGGAGGGGGCGG [A29U G30C], for which the self-cleavage came out at 0.02.

Take CCGCCUAACACUGCCAAUGCCGGUCCCAUACCCGGAUAAAAGUGGAGGGGGCGG [A29U G30A]: the self-cleavage stood at 0.03. For CCGCCUAACACUGCCAAUGCCGGUCCCAUUCCCGGAUAAAAGUGGAGGGGGCGG [A29U G30U], the self-cleavage stood at 0.03. In the case of CCGCCUAACACUGCCAAUGCCGGUCCCAUGCCCGGAUAAAAGUGGACGGGGCGG [A29U G47C], the self-cleavage is 0.03. On to CCGCCUAACACUGCCAAUGCCGGUCCCAUGCCCGGAUAAAAGUGGAAGGGGCGG [A29U G47A], for which the self-cleavage turned out to be 0.03. Consider CCGCCUAACACUGCCAAUGCCGGUCCCAUGCCCGGAUAAAAGUGGAUGGGGCGG [A29U G47U], for which the self-cleavage was found to be 0.03. For the variant CCGCCUAACACUGCCAAUGCCGGUCCCAAACCCGUAUAAAAGUGGAGGGGGCGG [G30A G35U], the self-cleavage is 0.04. For CCGCCUAACACUGCCAAUGCCGGUCCCAAACCCGAAUAAAAGUGGAGGGGGCGG [G30A G35A], the self-cleavage worked out at 0.05. In the case of CCGCCUAACACUGCCAAUGCCGGUCCCAAACCCGCAUAAAAGUGGAGGGGGCGG [G30A G35C] it was 0.03. For the variant CCGCCUAACACUGCCAAUGCCAGUCCCAUGCCCGGAUAAAAGUGGAGGGGGCGG [A29U G22A], the self-cleavage was found to be 0.12. Next, CCGCCUAACACUGCCAAUGCCCGUCCCAUGCCCGGAUAAAAGUGGAGGGGGCGG [A29U G22C]: 0.04. Regarding CCGCCUAACACUGCCAAUGCCUGUCCCAUGCCCGGAUAAAAGUGGAGGGGGCGG [A29U G22U], the self-cleavage was 0.08.

For the variant CCGCCUAACACUGCCAAUGCCGGUCCCAUGCCCGGAUAAAAGUAGAGGGGGCGG [A29U G44A], the self-cleavage stood at 0.06. Regarding CCGCCUAACACUGCCAAUGCCGGUCCCAUGCCCGGAUAAAAGUUGAGGGGGCGG [A29U G44U], the self-cleavage was found to be 0.07. As for CCGCCUAACACUGCCAAUGCCGGUCCCAUGCCCGGAUAAAAGUCGAGGGGGCGG [A29U G44C], the self-cleavage was found to be 0.12. In the case of CCGCCUAACACUGCCAAUGCCGGUCCCAUGCCCGGAUAAAAGUGGAGCGGGCGG [A29U G48C] it was 0.03. In the case of CCGCCUAACACUGCCAAUGCCGGUCCCAUGCCCGGAUAAAAGUGGAGUGGGCGG [A29U G48U] it was 0.03; in that of CCGCCUAACACUGCCAAUGCCGGUCCCAUGCCCGGAUAAAAGUGGAGAGGGCGG [A29U G48A], 0.03; in that of CCGCCUAACACUGCCAAUGCCGGUCCCAAACCCGGAUAAAAGUGGAGGAGGCGG [G30A G49A], 0.02. Next, CCGCCUAACACUGCCAAUGCCGGUCCCAUGCCCGGAUAAAAGUGGAGGGGCCGG [A29U G51C]: 0.05; CCGCCUAACACUGCCAAUGCCGGUCCCAUGCCCGGAUAAAAGUGGAGGGGUCGG [A29U G51U]: 0.04.

In the case of CCGCCUAACACUGCCAAUGCCGGUCCCAUGCCCGGAUAAAAGUGGAGGGGACGG [A29U G51A], the self-cleavage was 0.06. Next, CCGCCUAACACGGCCAAUGCCGGUCCCAUGCCCGGAUAAAAGUGGAGGGGGCGG [A29U U12G]: 0.04; CCGCCUAACACAGCCAAUGCCGGUCCCAUGCCCGGAUAAAAGUGGAGGGGGCGG [A29U U12A]: 0.08. For CCGCCUAACACCGCCAAUGCCGGUCCCAUGCCCGGAUAAAAGUGGAGGGGGCGG [A29U U12C], the self-cleavage was 0.05. Next, CCGCCUAACACUACCAAUGCCGGUCCCAUGCCCGGAUAAAAGUGGAGGGGGCGG [A29U G13A]: 0.04.

On to CCGCCUAACACUUCCAAUGCCGGUCCCAUGCCCGGAUAAAAGUGGAGGGGGCGG [A29U G13U], for which the self-cleavage was 0.02. Consider CCGCCUAACACUCCCAAUGCCGGUCCCAUGCCCGGAUAAAAGUGGAGGGGGCGG [A29U G13C], for which the self-cleavage turned out to be 0.01.

Consider CCGCCUAACACUGCCAAUGCCGCUCCCAUGCCCGGAUAAAAGUGGAGGGGGCGG [A29U G23C], for which the self-cleavage is 0.03. Next, CCGCCUAACACUGCCAAUGCCGAUCCCAUGCCCGGAUAAAAGUGGAGGGGGCGG [A29U G23A]: 0.08; CCGCCUAACACUGCCAAUGCCGUUCCCAUGCCCGGAUAAAAGUGGAGGGGGCGG [A29U G23U]: 0.03; CCGCCUAACACUGCCAAUGCCGGUCCCAAACCCGGAUAAAAAUGGAGGGGGCGG [G30A G42A]: 0.04. Next, CCGCCUAACACUGCCAAUGCCGGUCCCAAACCCGGAUAAAACUGGAGGGGGCGG [G30A G42C]: 0.03. CCGCCUAACACUGCCAAUGCCGGUCCCAAACCCGGAUAAAAUUGGAGGGGGCGG [G30A G42U]: the self-cleavage amounted to 0.02.

As to CCGCCUAACACUGCCAAUGCCGGUCCCAAACCCGGAUAAAAGUGGAGUGGGCGG [G30A G48U], the self-cleavage stood at 0.01. Take CCGCCUAACACUGCCAAUGCCGGUCCCAAACCCGGAUAAAAGUGGAGAGGGCGG [G30A G48A]: the self-cleavage worked out at 0.01. As to CCGCCUAACACUGCCAAUGCCGGUCCCAAACCCGGAUAAAAGUGGAGCGGGCGG [G30A G48C], the self-cleavage worked out at 0.02. For CCGCCUAACACUGCCAAUGCCGGUCCCAUGCCCGGAUAAAAGCGGAGGGGGCGG [A29U U43C], the self-cleavage was 0.06. As to CCGCCUAACACUGCCAAUGCCGGUCCCAUGCCCGGAUAAAAGGGGAGGGGGCGG [A29U U43G], the self-cleavage stood at 0.08. In the case of CCGCCUAACACUGCCAAUGCCGGUCCCAUGCCCGGAUAAAAGAGGAGGGGGCGG [A29U U43A] it was 0.06; in that of CCGCCUAACACUGCCAAUGCCGGUCCCAUGCCCGGAUAAAAGUGGAGGGUGCGG [A29U G50U], 0.09. In the case of CCGCCUAACACUGCCAAUGCCGGUCCCAUGCCCGGAUAAAAGUGGAGGGAGCGG [A29U G50A] it was 0.13; in that of CCGCCUAACACUGCCAAUGCCGGUCCCAUGCCCGGAUAAAAGUGGAGGGCGCGG [A29U G50C], 0.04; in that of CCGCCUAACACUGCCAAUGCCGGUCCCAUGCCCGGAUAAAAAUGGAGGGGGCGG [A29U G42A], 0.06.

As to CCGCCUAACACUGCCAAUGCCGGUCCCAUGCCCGGAUAAAACUGGAGGGGGCGG [A29U G42C], the self-cleavage stood at 0.04. As for CCGCCUAACACUGCCAAUGCCGGUCCCAUGCCCGGAUAAAAUUGGAGGGGGCGG [A29U G42U], the self-cleavage worked out at 0.03.
